Data reported in ChEMBL document CHEMBL1152836, “10H-Phenothiazines: a new class of enzyme inhibitors for inflammatory diseases” (Eur J Med Chem, 2009).

How the values were obtained:
[1] = Inhibition of phosphodiesterase assessed as production of inorganic phosphate
Procedure, shortened: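 Activity measured as inorganic phosphate released with 5'-nucleotidase present in excess. IC50 is the substrate concentration giving 50% inhibition of enzyme activity. Values are the average of three independent experiments (n = 3).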

[2] = Inhibition of prostaglandin synthetase
Procedure, shortened: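 Isolated soya bean lipoxygenase was the enzyme source. Arachidonic acid metabolites (prostaglandin E, leukotrienes) were analysed by reverse-phase ODS-18 HPLC with acetonitrile:water 70:30 mobile phase, detection at 280 nm. IC50 is the substrate concentration giving 50% inhibition. Values are the average of three independent experiments (n = 3).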

[3] = target: Glutathione hydrolase 1 proenzyme (Homo sapiens, UniProt P19440); experiment: Inhibition of gamma-glutamyltranspeptidase by colorimetric assay
Procedure, shortened: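 Colorimetric read-out at 405 nm by a standard procedure. IC50 is the substrate concentration giving 50% inhibition of enzyme activity. Values are the average of three independent experiments (n = 3).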

[4] = Inhibition of superoxide dismutase assessed as inhibition of superoxide generation by spectrophotometry
Procedure, shortened: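 Superoxide generation measured in a cell-membrane-free system by spectrophotometry at 340 nm. IC50 is the substrate concentration giving 50% inhibition of enzyme activity. Values are the average of three independent experiments (n = 3).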

Sequence of Glutathione hydrolase 1 proenzyme (P19440 1-380 limits assumed): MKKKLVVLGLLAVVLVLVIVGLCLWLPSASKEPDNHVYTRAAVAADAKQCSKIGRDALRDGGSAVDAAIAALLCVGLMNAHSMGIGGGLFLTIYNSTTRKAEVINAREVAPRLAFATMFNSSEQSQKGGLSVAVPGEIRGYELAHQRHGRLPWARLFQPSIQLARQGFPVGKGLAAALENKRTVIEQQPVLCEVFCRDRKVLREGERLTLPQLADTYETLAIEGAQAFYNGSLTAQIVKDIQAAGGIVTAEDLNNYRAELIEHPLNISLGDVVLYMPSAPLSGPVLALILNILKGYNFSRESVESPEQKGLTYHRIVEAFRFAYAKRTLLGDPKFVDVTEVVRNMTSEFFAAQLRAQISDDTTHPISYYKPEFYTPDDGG
Sequence of Glutathione hydrolase 1 proenzyme (P19440 381-569 limits assumed): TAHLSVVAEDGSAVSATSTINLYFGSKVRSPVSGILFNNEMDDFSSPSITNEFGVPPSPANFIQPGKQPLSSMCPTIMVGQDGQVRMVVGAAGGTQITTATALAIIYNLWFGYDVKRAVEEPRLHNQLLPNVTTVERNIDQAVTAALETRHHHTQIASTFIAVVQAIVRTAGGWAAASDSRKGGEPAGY

SMILES	IC50 [1] [µM]	IC50 [2] [µM]	IC50 [3] [µM]	IC50 [4] [µM]
CC(=O)Oc1ccccc1C(=O)O [ASPIRIN]	22	24	36	28
CNC(=O)C1=C(C)C2=C(Nc3ccccc3S2)C(C(=O)NC)C1c1ccc(Cl)cc1 (stereo not drawn)	26	28	> 35	31
CNC(=O)c1c(C)c2c(c(C(=O)NC)c1-c1ccccc1Cl)Nc1ccccc1S2	15	15	18	20
CNC(=O)c1c(C)c2c(c(C(=O)NC)c1-c1ccc3c(c1)OCO3)Nc1ccccc1S2	20	24	18	20
CNC(=O)c1c(C)c2c(c(C(=O)NC)c1-c1ccc(OC)cc1)Nc1ccccc1S2	22	18	21	19
CNC(=O)c1c(C)c2c(c(C(=O)NC)c1-c1ccc(Cl)cc1)Nc1ccccc1S2	18	23	20	18
CNC(=O)C1=C(C)C2=C(Nc3ccccc3S2)C(C(=O)NC)C1c1ccccc1OC (stereo not drawn)	> 30	20	> 30	> 30
CNC(=O)C1=C(C)C2=C(Nc3ccccc3S2)C(C(=O)NC)C1c1ccccc1 (stereo not drawn)	16	18	20	15
CNC(=O)C1=C(C)C2=C(Nc3ccccc3S2)C(C(=O)NC)C1c1ccc([N+](=O)[O-])cc1 (stereo not drawn)	> 30	28	36	32
CNC(=O)C1=C(C)C2=C(Nc3ccccc3S2)C(C(=O)NC)C1c1ccc(OC)cc1 (stereo not drawn)	21	20	25	18
CNC(=O)C1=C(C)C2=C(Nc3ccccc3S2)C(C(=O)NC)C1c1ccccc1C (stereo not drawn)	18	21	22	17
CNC(=O)c1c(C)c2c(c(C(=O)NC)c1-c1ccccc1)Nc1ccccc1S2	–	18	20	14
CNC(=O)c1c(C)c2c(c(C(=O)NC)c1-c1ccccc1C)Nc1ccccc1S2	18	21	25	18
CNC(=O)c1c(C)c2c(c(C(=O)NC)c1-c1ccccc1OC)Nc1ccccc1S2	25	22	28	> 30
CNC(=O)C1=C(C)C2=C(Nc3ccccc3S2)C(C(=O)NC)C1c1ccc2c(c1)OCO2 (stereo not drawn)	> 30	28	> 30	> 30
CNC(=O)C1=C(C)C2=C(Nc3ccccc3S2)C(C(=O)NC)C1c1ccccc1Cl (stereo not drawn)	13	16	19	18
